Data reported in ChEMBL document CHEMBL2062366, “Synthesis and biological evaluation of purpurealidin E-derived marine sponge metabolites: aplysamine-2, aplyzanzine A, and suberedamines A and B” (2012).
≈ marks a conversion by molar mass, not a printed value. Calls of active or inactive are those of the source. The rule behind the calls is not given here.

Tested on: Mycobacterium tuberculosis
Assay: Antimycobacterial activity against Mycobacterium bovis BCG after 2 weeks by spot culture growth inhibition assay
Format: functional
Conditions: variant bovis BCG
How it was run: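 BCG grown in rolling bottles in 7H9 + 10% ADC + 0.05% Tween 80 to midexponential phase, quality-checked by Ziehl−Neelsen staining. Culture diluted to 10³ cfu/mL; 10 μL spotted onto 7H10 agar + 10% OADC containing compound, 37 °C for 2 weeks. Controls: DMSO (negative), isoniazid (positive). MIC = lowest concentration with no growth.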

Row | Structure (SMILES) | MIC (336 h) [µg/mL] | MIC
1 | COc1ccc(C[C@H](N)C(=O)NCCc2cc(Br)c(OCCCN(C)C)c(Br)c2)cc1Br [SUBEREDAMINE A] | 50 (≈ 78.6 µM) | 
2 | CN[C@@H](Cc1ccc(OC)c(Br)c1)C(=O)NCCc1cc(Br)c(OCCCN(C)C)c(Br)c1 [SUBEREDAMINE B] | 40 (≈ 61.5 µM) | 
3 | COc1c(Br)cc(C[C@@H](C(=O)NCCc2cc(Br)c(OCCCN(C)C)c(Br)c2)N(C)C)cc1Br [APLYZANZINE A] | 25 (≈ 33.6 µM) | 
4 | CNC(Cc1cc(Br)c(OC)c(Br)c1)C(=O)NCCCOc1c(Br)cc(CCN(C)C)cc1Br.Cl (stereo unspecified) [ANOMOIAN A] | 25 | 
5 | COc1ccc(C/C(=N\O)C(=O)NCCc2cc(Br)c(OCCCN(C)C)c(Br)c2)cc1Br | 25 (≈ 38.4 µM) | 
6 | CN(C)CCCOc1c(Br)cc(CCN)cc1Br |  | inactive
